Screening results from PubChem BioAssay.
Shown are actives, neighbours in structure and some others; about 1.5% of the full set was active somewhere.
ZTA counter = ZTA (EBV) inhibition in EBNA-1 counter-screen | ZTA-DNA binding, fluorescence polarization | inhibition, % at 11 µM | P03206 | hit rate 0.15% among 320,000; in the data active = inhibition above about 33%
A1 inh = inhibitors of the anti-apoptotic protein A1, read as caspase activation; MEF A1-2A-BIM cells, Caspase-Glo 3/7 luminescence, 3 h; percent of clofoctol response, vehicle zero; caspase activation, % (no concentration beside the values); hit rate 0.066% among 330,000; AID 2462;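 active = over half of replicate activation scores above 10%, or exactly half above 10 with the replicate mean above 10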
EBNA-1 inh = blocks EBNA-1 binding to DNA | EBNA-1 DNA binding, fluorescence polarization | inhibition, % at 14.8 µM | hit rate 0.34% among 300,000; in the data active = inhibition above about 28%
LANA-H2A inh = blocks KSHV LANA binding to histone H2A/H2B | cell-free LANA-H2A/H2B peptide, fluorescence polarization | inhibition, % (no concentration beside the values) | Q9QR71 | hit rate 0.6% among 320,000; in the data active = inhibition mostly above about 10%, no sharp cut-off; inactive = mostly below about 6.7%
CSN deneddyl inh = CSN deneddylation inhibition; Q92905; Purified CSN, SCF-Nedd8-OG deneddylation, fluorescence polarization; inhibition, % at 12.5 µM; hit rate 0.38% among 360,000; AID 651999;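 active = pattern-corrected inhibition above about 35%, with an unprinted fluorescence ratio check between 0.5 and 1.5, limit read from the data, passing the limit was not always enough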;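 note: 0% = enzyme with substrate and 100% = substrate without enzyme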
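Material: purified human Csn5 enzyme expressed in HEK293T cells / Medium: Tris buffer pH 7.5, NaCl, DTT, Tween-20, trehalose, ovalbumin / Compound dosing: 12.5 µM single point / Schedule: 90 min incubation of compound, enzyme and substrate at room temperature / Signal: fluorescence polarization of the substrate / Control set: no-enzyme wells high, enzyme-with-substrate wells low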
HNF4A DNA FP = change in binding of human HNF4 alpha to DNA. activity change, % at 10 µM. P41235. HNF4a-FITC DNA binding, fluorescence polarization, 1 h. hit rate 0.3% among 360,000. AID 1224865; in the data active = activity change above about 30%, passing the limit was not always enough
Target sequence (P41235 whole entry, looked up): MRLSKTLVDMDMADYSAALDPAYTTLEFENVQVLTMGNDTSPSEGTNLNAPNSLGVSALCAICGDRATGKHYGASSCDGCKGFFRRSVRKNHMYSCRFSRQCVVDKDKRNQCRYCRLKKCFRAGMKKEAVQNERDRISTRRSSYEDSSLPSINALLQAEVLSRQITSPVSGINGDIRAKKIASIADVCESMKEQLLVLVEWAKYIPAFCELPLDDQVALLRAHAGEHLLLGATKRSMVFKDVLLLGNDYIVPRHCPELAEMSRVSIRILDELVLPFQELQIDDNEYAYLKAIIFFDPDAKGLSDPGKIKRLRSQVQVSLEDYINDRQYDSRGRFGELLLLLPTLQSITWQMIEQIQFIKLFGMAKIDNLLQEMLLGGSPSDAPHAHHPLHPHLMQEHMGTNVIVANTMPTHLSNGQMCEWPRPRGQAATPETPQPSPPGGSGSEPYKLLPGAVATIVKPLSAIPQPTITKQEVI
EBNA-1 inh conf = EBNA-1 (EBV) inhibition, confirmation | shares compounds with EBNA-1 inh | Recombinant EBNA-1 DBD, Cy5-DNA fluorescence polarization | inhibition, % at 14.8 µM | hit rate 35% among 830;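 active = mean inhibition across replicates above a set limit taken from the earlier primary screen, cut at about 28% in these data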;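 note: plate controls were EBNA-1 protein with DMSO for no effect and wells lacking EBNA-1 for full effect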
ZTA counter trip = counter-screen for EBNA-1 inhibitors: Epstein-Barr virus ZTA inhibitors, triplicate; shares compounds with EBNA-1 inh; inhibition, % at 11.1 µM; 830 tested, under 10 active; Zta-ZRE DNA binding, Cy5 fluorescence polarization;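 active = mean inhibition over triplicates above a set limit taken from the primary EBNA-1 screen, cut at about 37% in these data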;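 note: purified full length Zta protein with Cy5 labeled ZRE DNA probe; 0% = Zta with DMSO and 100% = wells lacking Zta protein; inhibitors lower polarization by freeing the labeled DNA probe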
Active calls of the source: *; . = not tested or not shown; + = active, no number; ! = not active in a repeat.

SMILES	ZTA counter	A1 inh	EBNA-1 inh	LANA-H2A inh	CSN deneddyl inh	HNF4A DNA FP	EBNA-1 inh conf	ZTA counter trip
O=C(NCCN1CCOCC1)C(Sc1ccccc1)c1ccccc1 (stereo not drawn)	5.5	0.2	2.7	2.6	5.8	4.2	.	.
Cc1cccc(NC(=O)c2cc(S(=O)(=O)N3CCc4ccccc43)cn2C)c1C	9.9	0.3	27.6*	0.9	1.9	1.6	39.1*	-7.5
CCCCCC(=O)N1C[C@H](n2cc(COC(=O)c3ccccc3)nn2)[C@@H](O)C[C@@H]1c1ccc(OC)cc1	.	.	.	.	1.4	1.1	.	.
Cc1ccc(S(=O)(=O)N2CCC(=O)N([C@H](COCc3ccc(Cl)c(Cl)c3)Cc3ccccc3)CC2)cc1	.	.	.	.	-0.8	0.8	.	.
CCCNC(=O)C1(C)CCCN(Cc2ccc(C(F)(F)F)cc2)C1 (stereo not drawn)	.	.	.	.	-3.7	3.6	.	.
Cc1cc(C(=O)N/N=C/c2cc(N=Nc3ccccc3)ccc2O)n[nH]1	17.0	-1.4	74.7*	-1.5	27.1	34.7	-6.5	38.4*
O=C(NNCc1ccc(O)cc1)c1ccccc1Cl	14.7	-1.0	0.3	-3.9	0.6	-0.3	.	.
O=C(Cn1nnc(-c2ccccc2NC(=O)c2ccccc2)n1)Nc1ccc2c(c1)OCCO2	9.9	0.5	61.3*	-0.7	-4.0	1.9	60.5*	4.2
CC1=Nc2ccc(C)cc2/C1=C/c1c(N)n2oc(C)cc2nc1=O	19.4	1.0	28.1*!	-8.2	17.7	18.8	32.7*	1.2
CCCCn1c(=O)[nH]c(=O)c2c1nc(CN1C(=O)c3ccccc3S1(=O)=O)n2CCC	-18.5	1.2	0.6	2.8	0.3	-2.8	.	.
Cc1cc(C(=O)N/N=C/c2ccc(-c3cccc(Br)c3)o2)n[nH]1	-1.3	-0.5	35.4*	-2.5	2.5	-0.4	15.5	16.8
Nc1c(C(=O)Nc2ccc3c(c2)OCCO3)nnn1Cc1cccc(Cl)c1	11.6	-3.7	54.3*	0.8	27.1	-1.9	108.4*	4.2
CC(=O)c1ccc(NC(=O)CSc2nnc(-c3ccco3)c(-c3ccco3)n2)cc1	5.5	-0.4	-7.0	5.9	42.4	-30.1	.	.
Cc1occc1C(=O)N1CCCC(CCC(=O)NCc2ccc(F)c(F)c2)C1 (stereo not drawn)	5.7	-0.3	8.9	4.5	-4.4	-1.3	.	.
O=C1COc2ccc(C(=O)COC(=O)c3cc(S(=O)(=O)NCc4ccccc4)ccc3O)cc2N1	6.3	0.4	31.3*	-0.9	3.2	6.8	4.7	-4.2
Cc1cc(C(=O)CSc2nnnn2-c2ccccc2)c(C)n1CC1CCCO1 (stereo not drawn)	-0.3	-0.5	151.3*	-3.7	-2.4	-0.1	92.8*	2.3
COc1ccc(/C=N/NC(=O)c2nnn(-c3nonc3N)c2-c2cccc(OC)c2)cc1	-10.7	-1.6	-1.6	1.3	-0.7	-3.0	.	.
CCn1nnc(-c2ccccc2NC(=O)c2cccc(-n3cnnn3)c2)n1	-1.3	0.1	87.4*	2.3	0.1	-0.2	83.3*	10.1
CCC(C)[C@H](NC(=O)C1CC(=O)N(c2ccc3c(c2)OCCO3)C1)C(=O)N1CCCCC1 (stereo partly drawn)	2.1	0.0	-0.8	1.2	-6.2	5.7	.	.
COc1ccc(N=C2NC(=O)/C(=C/C=C/c3ccccc3)S2)cc1	11.6	-1.2	31.9*	-4.6	3.7	2.6	28.8*	16.1
COc1ccc(CCNC(=O)C(=O)NCC2CCCO2)cc1 (stereo not drawn)	17.2	1.5	2.9	1.6	-6.5	0.9	.	.
CCOC(=O)Nc1cccc2c1-c1ccc([N+](=O)[O-])cc1C2=O	.	.	.	.	5.6	6.9	.	.
Cc1cc(C(=O)OCC(=O)c2c(N)n(C)c(=O)n(C)c2=O)c(C)n1-c1ccccc1	-2.9	0.7	40.9*	-0.3	1.9	2.7	81.8*	8.2
Nc1ccc(S(=O)(=O)NN=CC=Cc2ccccc2[N+](=O)[O-])cc1	.	.	.	.	-0.9	-3.4	.	.
